Here are results for five compounds from ChEMBL document CHEMBL3091445, “The 3,7-diazabicyclo[3.3.1]nonane scaffold for subtype selective nicotinic acetylcholine receptor ligands. Part 2: carboxamide derivatives with different spacer motifs” (Bioorg Med Chem, 2013).

In experiment [1] the target is Neuronal acetylcholine receptor subunit alpha-7 (Rattus norvegicus, UniProt Q05941). Kind of experiment: Displacement of [3H]methyllycaconitine from Sprague-Dawley rat brain alpha7 nAChR after 120 mins by liquid scintillation counting analysis. The format is tissue-based. The method, boiled down:
(§1)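 Radioligand competition binding gave Ki values, reported as mean ± SEM from 2–10 independent experiments.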

The target in experiment [2] is Neuronal acetylcholine receptor subunit alpha-7 (Homo sapiens) (UniProt P36544). Kind of experiment: Antagonist activity at human alpha7 nAChR expressed in Xenopus oocytes assessed as inhibition of acetylcholine-induced effect at 1 uM incubated for 12 secs followed by compound washout measured after 181 secs by two-electrode voltage clamp technique. The format is cell-based. In general terms: Two-electrode voltage clamp is typically applied to oocytes expressing channels or transporters.
Chain of Neuronal acetylcholine receptor subunit alpha-7 (Homo sapiens) (P36544 whole entry): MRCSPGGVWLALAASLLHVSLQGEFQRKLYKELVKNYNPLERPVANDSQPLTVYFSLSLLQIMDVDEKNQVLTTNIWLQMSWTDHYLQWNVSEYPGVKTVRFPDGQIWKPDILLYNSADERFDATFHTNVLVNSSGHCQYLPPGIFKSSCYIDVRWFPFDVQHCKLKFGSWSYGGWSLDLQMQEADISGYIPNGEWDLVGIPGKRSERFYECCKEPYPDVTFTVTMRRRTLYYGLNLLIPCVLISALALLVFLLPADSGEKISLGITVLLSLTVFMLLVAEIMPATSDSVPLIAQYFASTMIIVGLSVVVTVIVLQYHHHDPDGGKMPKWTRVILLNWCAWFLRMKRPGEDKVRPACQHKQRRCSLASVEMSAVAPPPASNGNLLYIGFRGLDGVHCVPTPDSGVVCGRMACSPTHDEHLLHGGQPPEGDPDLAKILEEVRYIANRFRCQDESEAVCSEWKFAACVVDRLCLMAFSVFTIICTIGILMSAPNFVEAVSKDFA

The target in experiment [3] is T1, Neuronal acetylcholine receptor; alpha3/beta4 (Homo sapiens) (UniProt P30926+P32297). Kind of experiment: Agonist activity at human alpha3beta4 nAChR expressed in Xenopus oocytes at 10 uM incubated for 8 secs followed by compound washout measured after 241 secs by two-electrode voltage clamp technique. The format is cell-based.
The target in experiment [4] is T2, Nicotinic acetylcholine receptor alpha1/beta1/epsilon/delta (Mus musculus) (UniProt P04756+P09690+P02716+P20782). Kind of experiment: Antagonist activity at mouse muscle alpha1beta1epsilondelta nAChR expressed in Xenopus oocytes assessed as inhibition of acetylcholine-induced effect at 1 uM incubated for 8 secs followed by compound washout measured after 241 secs by two-electrode voltage clamp technique. It counts as cell-based.

Experiment [5] concerns the target Neuronal acetylcholine receptor; alpha4/beta2 (Rattus norvegicus, UniProt P09483+P12390). Briefly: Displacement of [3H]epibatidine from Sprague-Dawley rat brain alpha4beta2 nAChR after 90 mins by liquid scintillation counting analysis. The method, boiled down: as §1
Experiment [6] has as its target Neuronal acetylcholine receptor subunit alpha-7 (Homo sapiens) (UniProt P36544). Briefly: Agonist activity at human alpha7 nAChR expressed in Xenopus oocytes at 10 uM incubated for 12 secs followed by compound washout measured after 181 secs by two-electrode voltage clamp technique. The format is cell-based.
Experiment [7] has as its target T2, Nicotinic acetylcholine receptor alpha1/beta1/epsilon/delta (Mus musculus). Briefly: Agonist activity at mouse muscle alpha1beta1epsilondelta nAChR expressed in Xenopus oocytes at 10 uM incubated for 8 secs followed by compound washout measured after 241 secs by two-electrode voltage clamp technique. It counts as cell-based.
The target in experiment [8] is T3, Neuronal acetylcholine receptor; alpha4/beta2 (Homo sapiens) (UniProt P17787+P43681). Briefly: Antagonist activity at human alpha4beta2 nAChR expressed in Xenopus oocytes assessed as inhibition of acetylcholine-induced effect at 1 uM incubated for 8 secs followed by compound washout measured after 241 secs by two-electrode voltage clamp technique. The format is cell-based.

Experiment [9] has as its target T2, Nicotinic acetylcholine receptor alpha1/beta1/epsilon/delta (Mus musculus). Briefly: Agonist activity at mouse muscle alpha1beta1epsilondelta nAChR expressed in Xenopus oocytes at 1 uM incubated for 8 secs followed by compound washout measured after 241 secs by two-electrode voltage clamp technique. It counts as cell-based.
The target in experiment [10] is T1, Neuronal acetylcholine receptor; alpha3/beta4 (Homo sapiens). Briefly: Antagonist activity at human alpha3beta4 nAChR expressed in Xenopus oocytes at 1 uM incubated for 8 secs followed by compound washout measured after 241 secs by two-electrode voltage clamp technique. It counts as cell-based.
In experiment [11] the target is T3, Neuronal acetylcholine receptor; alpha4/beta2 (Homo sapiens). Kind of experiment: Partial agonist activity at human alpha4beta2 nAChR expressed in Xenopus oocytes at 10 uM incubated for 8 secs followed by compound washout measured after 241 secs by two-electrode voltage clamp technique. The format is cell-based.
The target is the same in experiment [12]. Briefly: Partial agonist activity at human alpha4beta2 nAChR expressed in Xenopus oocytes at 1 uM incubated for 8 secs followed by compound washout measured after 241 secs by two-electrode voltage clamp technique. It counts as cell-based.
The target of experiment [13] is Neuronal acetylcholine receptor subunit alpha-7 (Homo sapiens) (UniProt P36544). Briefly: Agonist activity at human alpha7 nAChR expressed in Xenopus oocytes at 1 uM incubated for 12 secs followed by compound washout measured after 181 secs by two-electrode voltage clamp technique. It counts as cell-based.
Experiment [14] in a line: Displacement of [3H]epibatidine from Torpedo californica electroplax (alpha1)2beta1gammadelta nAChR after 90 mins by liquid scintillation counting analysis. On the set-up: species or system Tetronarce californica.
The target in experiment [15] is T1, Neuronal acetylcholine receptor; alpha3/beta4 (Homo sapiens). Briefly: Agonist activity at human alpha3beta4 nAChR expressed in Xenopus oocytes at 1 uM incubated for 8 secs followed by compound washout measured after 241 secs by two-electrode voltage clamp technique. The format is cell-based.
Experiment [16] is described as follows: Displacement of [3H]epibatidine from calf adrenal alpha3beta4 nAChR after 90 mins by liquid scintillation counting analysis. Set-up: species or system Bos taurus. For orientation: Displacement assays read how much labelled ligand stays bound in the presence of the test substance.

As a reminder, the Ki is a dissociation constant, usually derived from enzyme kinetics or from competition with a known ligand.

Activity calls are given as the source filed them. The rule behind the calls is not given here.

Chain of Neuronal acetylcholine receptor subunit alpha-7 (Q05941 whole entry): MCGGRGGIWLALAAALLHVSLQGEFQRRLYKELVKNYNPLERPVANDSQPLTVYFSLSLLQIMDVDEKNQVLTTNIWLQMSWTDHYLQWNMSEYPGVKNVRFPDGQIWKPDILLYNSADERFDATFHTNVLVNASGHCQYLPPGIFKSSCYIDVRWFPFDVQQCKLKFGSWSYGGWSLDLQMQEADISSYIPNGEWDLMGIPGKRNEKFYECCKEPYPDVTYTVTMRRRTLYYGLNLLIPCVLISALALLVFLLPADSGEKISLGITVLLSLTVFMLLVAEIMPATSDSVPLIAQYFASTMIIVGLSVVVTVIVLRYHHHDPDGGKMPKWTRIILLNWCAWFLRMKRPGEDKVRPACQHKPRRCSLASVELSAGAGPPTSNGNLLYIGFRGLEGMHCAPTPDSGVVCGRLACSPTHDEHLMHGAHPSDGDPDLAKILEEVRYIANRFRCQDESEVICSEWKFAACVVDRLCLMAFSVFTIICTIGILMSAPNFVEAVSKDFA
Chain of Neuronal acetylcholine receptor; alpha4/beta2 (P09483 whole entry): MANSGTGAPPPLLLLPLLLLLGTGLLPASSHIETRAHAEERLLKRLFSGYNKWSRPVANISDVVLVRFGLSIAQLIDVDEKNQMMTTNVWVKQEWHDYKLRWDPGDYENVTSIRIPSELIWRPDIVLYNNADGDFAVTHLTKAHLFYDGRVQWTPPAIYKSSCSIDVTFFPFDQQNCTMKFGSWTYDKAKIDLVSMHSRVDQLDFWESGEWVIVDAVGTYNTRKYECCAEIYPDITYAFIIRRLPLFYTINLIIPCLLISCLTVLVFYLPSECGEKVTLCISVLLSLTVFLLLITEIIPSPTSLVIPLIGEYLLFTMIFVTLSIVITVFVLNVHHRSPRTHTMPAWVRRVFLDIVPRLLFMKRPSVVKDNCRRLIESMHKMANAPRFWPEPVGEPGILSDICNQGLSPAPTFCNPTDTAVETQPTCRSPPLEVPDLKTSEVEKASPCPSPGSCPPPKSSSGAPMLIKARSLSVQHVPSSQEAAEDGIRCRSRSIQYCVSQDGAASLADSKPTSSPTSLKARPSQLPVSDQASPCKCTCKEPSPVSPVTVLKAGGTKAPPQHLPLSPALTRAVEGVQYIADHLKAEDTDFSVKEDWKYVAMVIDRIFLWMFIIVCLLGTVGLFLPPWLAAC
Chain of Neuronal acetylcholine receptor; alpha4/beta2 (P12390 whole entry): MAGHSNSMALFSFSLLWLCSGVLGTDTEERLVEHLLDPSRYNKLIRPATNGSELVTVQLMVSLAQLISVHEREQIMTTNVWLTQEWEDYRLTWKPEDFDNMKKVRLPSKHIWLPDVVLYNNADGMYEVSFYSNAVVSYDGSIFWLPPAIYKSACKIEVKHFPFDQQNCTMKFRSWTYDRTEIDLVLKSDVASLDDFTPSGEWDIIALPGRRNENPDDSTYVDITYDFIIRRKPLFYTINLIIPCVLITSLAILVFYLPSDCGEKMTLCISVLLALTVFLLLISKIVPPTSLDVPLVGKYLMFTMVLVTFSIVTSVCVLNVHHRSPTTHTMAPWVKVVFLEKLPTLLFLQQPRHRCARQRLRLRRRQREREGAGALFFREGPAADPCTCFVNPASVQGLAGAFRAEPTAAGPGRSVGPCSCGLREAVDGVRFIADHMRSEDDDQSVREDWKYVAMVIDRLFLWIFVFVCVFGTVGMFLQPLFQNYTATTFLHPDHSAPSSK

As to `O=C([C@@H]1C[C@H]1c1ccccc1)N1C[C@@H]2CNC[C@@H](C2)C1`, the Ki in experiment [1] is greater than 10000 nM; in [5], 1.2 nM. Moreover, the inhibition result in [2] and in experiment [4] was “inactive” each time. Moreover, the result in experiment [3] and in [6] was Active. In [7], the outcome was inactive. Also, the “antagonist activity (active/inactive)” value in [8] is “Active”.
`O=C(c1ccc(-c2cccnc2)cc1)N1C[C@@H]2CNC[C@@H](C2)C1`: the Ki in [1] is greater than 1000 nM; in experiment [5], 25 nM; in [14], greater than 5000 nM; in experiment [16], greater than 1000 nM. In addition, the outcome in experiment [9], in [10], in [3], in [7], in [13] and in experiment [15] was inactive. The outcome in experiment [11] and in [12] was Active. The inhibition entry in experiment [2] and in [4] was “inactive” throughout. In addition, in [8], the “antagonist activity (active/inactive)” value is “Active”.
As for `O=C(c1ccc(-n2ccnc2)cc1)N1C[C@@H]2CNC[C@@H](C2)C1`, the Ki in experiment [1] is greater than 1000 nM; in experiment [5], 5.6 nM; in experiment [14], greater than 5000 nM; in experiment [16] it was greater than 1000 nM. Also, the result in [9], in [10], in experiment [3], in experiment [7], in experiment [13] and in experiment [15] was inactive. The outcome in experiment [11] and in experiment [12] was Active. In addition, the inhibition entry in experiment [2] and in [4] was “inactive” throughout. The “antagonist activity (active/inactive)” value in experiment [8] is “Active”.
For the compound `CS(=O)(=O)c1ccc(CC(=O)N2C[C@@H]3CNC[C@@H](C3)C2)cc1`, the Ki is greater than 5000 nM in [1], 22.9 nM in experiment [5], greater than 5000 nM in experiment [14] and greater than 5000 nM in experiment [16]. Also, the outcome in [9], in experiment [10], in [3], in experiment [7], in experiment [13] and in [15] was inactive. Also, the outcome in experiment [11] and in experiment [12] was Active. For the same compound, the inhibition result in [2] and in experiment [4] was “inactive” throughout. For the same compound, in experiment [8], the “antagonist activity (active/inactive)” value was “Active”.
As to `O=C(c1ccc(-c2ccncc2)cc1)N1C[C@@H]2CNC[C@@H](C2)C1`, the Ki in [1] is greater than 1000 nM; in experiment [5], 7.1 nM; in experiment [14], greater than 5000 nM; in experiment [16], greater than 1000 nM. Further, the result in experiment [9], in experiment [10], in experiment [3], in experiment [7], in [13] and in experiment [15] was inactive. Also, the outcome in [11] and in experiment [12] was Active. Further, the inhibition result in experiment [2] and in experiment [4] was “inactive” each time. Further, the “antagonist activity (active/inactive)” value in experiment [8] was “Active”.
